Experimental data gathered from unrelated publications.
Lines come from different studies, so protocols differ.
Organism: Micrococcus luteus
Effect on: microbial growth

CC(=O)NCN1N=C(C)C(=NNn2c(-c3ccccc3)nc3ccccc3c2=O)C1=O
MIC (broth dilution; 24 h): 59.9 µM

C/C=C(\C)c1cc(OC(=O)c2c(C)c(Cl)c(O)c(Cl)c2O)c(C)c(O)c1C(=O)O
MIC (broth dilution; ML01): 64 µg/mL

O=C1NC(=S)S/C1=C\c1ccc(-c2ccc(N(c3ccccc3)c3ccccc3)cc2)cc1
MIC (broth dilution; ATCC10240): 31.1 µg/mL

CC1=NN(CNc2ccccn2)C(=O)C1=NNn1c(-c2ccccc2)nc2ccccc2c1=O
MIC (broth dilution; 24 h): 110 µM

O=C1NC(=S)N/C1=C\c1ccc(-c2ccc(N(c3ccccc3)c3ccccc3)cc2)c2ccccc12
MIC (broth dilution; ATCC10240): > 1000 µg/mL

CC1(C)S[C@@H]2[C@H](NC(=O)[C@H](N)c3ccccc3)C(=O)N2[C@H]1C(=O)O
MIC (broth dilution; ML01): 0.13 µg/mL

O=C(O)CN1C(=O)/C(=C/c2ccc(-c3ccc(N(c4ccccc4)c4ccccc4)cc3)cc2)SC1=S
MIC (broth dilution; ATCC10240): 0.98 µg/mL

CC1=NN(CNC(=O)c2ccccn2)C(=O)C1=NNn1c(-c2ccccc2)nc2ccccc2c1=O
MIC (broth dilution; 24 h): 52 µM

C/C=C(\C)c1cc(O)c(C)c(OC(=O)c2c(C)cc(O)c(Cl)c2O)c1
MIC (broth dilution; ML01): 4 µg/mL

CN(C)[C@@H]1C(O)=C(C(N)=O)C(=O)[C@@]2(O)C(O)=C3C(=O)c4c(O)cccc4[C@@](C)(O)[C@H]3C[C@@H]12
MIC: 2 µg/mL
